Measurements reported in ChEMBL document CHEMBL1154842, “Synthesis, radiolabeling, and biological evaluation of (R)- and (S)-2-amino-3-[(18)F]fluoro-2-methylpropanoic acid (FAMP) and (R)- and (S)-3-[(18)F]fluoro-2-methyl-2-N-(methylamino)propanoic acid (NMeFAMP) as potential PET radioligands for imaging brain tumors” (J Med Chem, 2010).

Legend:
9L [1] = assay: Cellular uptake in rat 9L cells at 5 uCi measured […] by gamma counting; format: ADME, cell-based
Method in brief: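 9L rat gliosarcoma cells, grown in DMEM with 10% FCS, were trypsinised and washed in HBSS. About 5×10^5 cells were exposed to 5 μCi tracer in amino-acid-free HBSS for 30 min at 37 °C, 5% CO2, then centrifuged and rinsed twice with ice-cold HBSS. Cells were gamma-counted and decay-corrected, with uptake reported as % of initial dose per 5×10^5 cells ± SD, n=3.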

9L [2] = assay: Cellular uptake in rat 9L cells at 5 uCi measured […] by gamma counting in presence of system L transport inhibitor BCH; format: ADME, cell-based
Method in brief: (§1)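 9L rat gliosarcoma cells (DMEM, 10% FCS, 37 °C, 5% CO2) were trypsinised and washed in HBSS. About 5×10^5 cells took up 5 μCi tracer for 30 min in 0.1 mL amino acid-free HBSS, with inhibitor at 10 mM final (ACS: 3.3 mM each of alanine, cysteine, serine). Cells were spun and rinsed twice with ice-cold HBSS, then gamma counted with decay correction. Triplicates; uptake is % ID per 5×10^5 cells.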

9L [3] = assay: Cellular uptake in rat 9L cells assessed as inhibition of uptake at 5 uCi measured […] by gamma counting in presence of system L transport inhibitor BCH relative to control; format: ADME, cell-based; parameters: scale not given: the % may be the effect or the level left
Method in brief: (§2)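 9L rat gliosarcoma cells, grown in DMEM with 10% FCS, were trypsinised and washed in HBSS. About 5×10^5 cells were incubated with 5 μCi tracer in amino-acid-free HBSS for 30 min at 37 °C, with or without 10 mM final BCH, MeAIB or ACS (3.3 mM each Ala/Cys/Ser). Cells were washed cold, gamma-counted and decay-corrected. Inhibition is percent of control; triplicates, one-way ANOVA.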

9L [4] = assay: Cellular uptake in rat 9L cells at 5 uCi measured […] by gamma counting in presence of system A transport inhibitor MeAIB; format: ADME, cell-based; method in brief: as §1
9L [5] = assay: Cellular uptake in rat 9L cells assessed as inhibition of uptake at 5 uCi measured […] by gamma counting in presence of system A transport inhibitor MeAIB relative to control; format: ADME, cell-based; parameters: scale not given: the % may be the effect or the level left; method in brief: as §2
9L [6] = assay: Cellular uptake in rat 9L cells assessed as inhibition of uptake at 5 uCi measured […] by gamma counting in presence of system ASC transport inhibitor ACS relative to control; format: ADME, cell-based; parameters: scale not given: the % may be the effect or the level left; method in brief: as §2
9L [7] = assay: Cellular uptake in rat 9L cells at 5 uCi measured per 0.5 million cells by gamma counting in presence of system ASC transport inhibitor ACS
[8] = rat, in vivo, iv, 1 h
[9] = rat, in vivo, iv, 1 h; remark: listed apart in the source
[10] = Ratio of drug level from tumor to brain of Fischer 344 rat bearing rat 9L cells at 20 uCi, iv after 60 mins; details: in vivo, 1 h
[11] = Biodistribution in tumor of Fischer 344 rat bearing rat 9L cells at 20 uCi, iv after 30 mins; format: ADME, organism-based, Neoplasm; details: in vivo, 0.5 h
Method in brief: (§3)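 Male Fischer 344 rats (200–250 g) carrying intracranial 9L gliosarcoma (5×10^4 cells implanted stereotactically, 10–12 days growth), under ketamine:xylazine anaesthesia. About 20 μCi tracer in 0.5 mL sterile saline given via tail-vein catheter. Groups of 4–5 were killed by intracardiac KCl at 15 (NMeFAMP only), 30, 60 or 120 min. Tissues were weighed and gamma-counted, decay-corrected, and reported as %ID/g, mean ± SD.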

[12] = Ratio of drug level from tumor to brain of Fischer 344 rat bearing rat 9L cells at 20 uCi, iv after 120 mins; format: ADME, organism-based; details: in vivo, 2 h
Blood [13] = assay: Biodistribution in blood of Fischer 344 rat bearing rat 9L cells at 20 uCi, iv after 30 mins; format: ADME, organism-based; details: in vivo, 0.5 h; method in brief: as §3
Blood [14] = assay: Biodistribution in blood of Fischer 344 rat bearing rat 9L cells at 20 uCi, iv after 60 mins; format: ADME, organism-based; details: in vivo, 1 h; method in brief: as §3
Blood [15] = assay: Biodistribution in blood of Fischer 344 rat bearing rat 9L cells at 20 uCi, iv after 120 mins; format: ADME, organism-based; details: in vivo, 2 h; method in brief: as §3
Heart [16] = assay: Biodistribution in heart of Fischer 344 rat bearing rat 9L cells at 20 uCi, iv after 30 mins; format: ADME, organism-based; details: in vivo, 0.5 h; method in brief: as §3
Heart [17] = assay: Biodistribution in heart of Fischer 344 rat bearing rat 9L cells at 20 uCi, iv after 60 mins; format: ADME, organism-based; details: in vivo, 1 h; method in brief: as §3
Heart [18] = assay: Biodistribution in heart of Fischer 344 rat bearing rat 9L cells at 20 uCi, iv after 120 mins; format: ADME, organism-based; details: in vivo, 2 h; method in brief: as §3
Lung [19] = assay: Biodistribution in lung of Fischer 344 rat bearing rat 9L cells at 20 uCi, iv after 30 mins; format: ADME, organism-based; details: in vivo, 0.5 h; method in brief: as §3
Lung [20] = assay: Biodistribution in lung of Fischer 344 rat bearing rat 9L cells at 20 uCi, iv after 60 mins; format: ADME, organism-based; details: in vivo, 1 h; method in brief: as §3
Lung [21] = assay: Biodistribution in lung of Fischer 344 rat bearing rat 9L cells at 20 uCi, iv after 120 mins; format: ADME, organism-based; details: in vivo, 2 h; method in brief: as §3
Liver [22] = assay: Biodistribution in liver of Fischer 344 rat bearing rat 9L cells at 20 uCi, iv after 30 mins; format: ADME, organism-based; details: in vivo, 0.5 h; method in brief: as §3
Liver [23] = assay: Biodistribution in liver of Fischer 344 rat bearing rat 9L cells at 20 uCi, iv after 60 mins; format: ADME, organism-based; details: in vivo, 1 h; method in brief: as §3
Liver [24] = assay: Biodistribution in liver of Fischer 344 rat bearing rat 9L cells at 20 uCi, iv after 120 mins; format: ADME, organism-based; details: in vivo, 2 h; method in brief: as §3
Pancreas [25] = assay: Biodistribution in pancreas of Fischer 344 rat bearing rat 9L cells at 20 uCi, iv after 30 mins; format: ADME, organism-based; details: in vivo, 0.5 h; method in brief: as §3
Pancreas [26] = assay: Biodistribution in pancreas of Fischer 344 rat bearing rat 9L cells at 20 uCi, iv after 60 mins; format: ADME, organism-based; details: in vivo, 1 h; method in brief: as §3
Pancreas [27] = assay: Biodistribution in pancreas of Fischer 344 rat bearing rat 9L cells at 20 uCi, iv after 120 mins; format: ADME, organism-based; details: in vivo, 2 h; method in brief: as §3
Spleen [28] = assay: Biodistribution in spleen of Fischer 344 rat bearing rat 9L cells at 20 uCi, iv after 30 mins; format: ADME, organism-based; details: in vivo, 0.5 h; method in brief: as §3
Spleen [29] = assay: Biodistribution in spleen of Fischer 344 rat bearing rat 9L cells at 20 uCi, iv after 60 mins; format: ADME, organism-based; details: in vivo, 1 h; method in brief: as §3
Spleen [30] = assay: Biodistribution in spleen of Fischer 344 rat bearing rat 9L cells at 20 uCi, iv after 120 mins; format: ADME, organism-based; details: in vivo, 2 h; method in brief: as §3
Kidney [31] = assay: Biodistribution in kidney of Fischer 344 rat bearing rat 9L cells at 20 uCi, iv after 30 mins; format: ADME, organism-based; details: in vivo, 0.5 h; method in brief: as §3
Kidney [32] = assay: Biodistribution in kidney of Fischer 344 rat bearing rat 9L cells at 20 uCi, iv after 60 mins; format: ADME, organism-based; details: in vivo, 1 h; method in brief: as §3
Kidney [33] = assay: Biodistribution in kidney of Fischer 344 rat bearing rat 9L cells at 20 uCi, iv after 120 mins; format: ADME, organism-based; details: in vivo, 2 h; method in brief: as §3
Muscle tissue [34] = assay: Biodistribution in muscle of Fischer 344 rat bearing rat 9L cells at 20 uCi, iv after 30 mins; format: ADME, organism-based; details: in vivo, 0.5 h; method in brief: as §3
Muscle tissue [35] = assay: Biodistribution in muscle of Fischer 344 rat bearing rat 9L cells at 20 uCi, iv after 60 mins; format: ADME, organism-based; details: in vivo, 1 h; method in brief: as §3
Muscle tissue [36] = assay: Biodistribution in muscle of Fischer 344 rat bearing rat 9L cells at 20 uCi, iv after 120 mins; format: ADME, organism-based; details: in vivo, 2 h; method in brief: as §3
Bone [37] = assay: Biodistribution in bone of Fischer 344 rat bearing rat 9L cells at 20 uCi, iv after 30 mins; format: ADME, organism-based, Bone element; details: in vivo, 0.5 h; method in brief: as §3
Bone [38] = assay: Biodistribution in bone of Fischer 344 rat bearing rat 9L cells at 20 uCi, iv after 60 mins; format: ADME, organism-based, Bone element; details: in vivo, 1 h; method in brief: as §3
Bone [39] = assay: Biodistribution in bone of Fischer 344 rat bearing rat 9L cells at 20 uCi, iv after 120 mins; format: ADME, organism-based, Bone element; details: in vivo, 2 h; method in brief: as §3
[40] = Biodistribution in testis of Fischer 344 rat bearing rat 9L cells at 20 uCi, iv after 30 mins; format: ADME, organism-based; details: in vivo, 0.5 h; method in brief: as §3
[41] = Biodistribution in testis of Fischer 344 rat bearing rat 9L cells at 20 uCi, iv after 60 mins; format: ADME, organism-based; details: in vivo, 1 h; method in brief: as §3
[42] = Biodistribution in testis of Fischer 344 rat bearing rat 9L cells at 20 uCi, iv after 120 mins; format: ADME, organism-based; details: in vivo, 2 h; method in brief: as §3
Brain = assay: Biodistribution in brain of Fischer 344 rat bearing rat 9L cells at 20 uCi, iv after 30 mins; details: in vivo, 0.5 h
[43] = Biodistribution in tumor of Fischer 344 rat bearing rat 9L cells at 20 uCi, iv after 30 mins; details: in vivo, 0.5 h

Structure (SMILES): CN[C@](C)(CF)C(=O)O.Cl
- Drug uptake (9L [1]): 3.87 %ID
- Drug uptake (9L [2]): 2.76 %ID
- Activity (9L [3]): 29%
- Drug uptake (9L [4]): 0.82 %ID
- Activity (9L [5]): 79%
- Activity (9L [6]): 58%
- Drug uptake (9L [7]): 1.62 %ID

Structure (SMILES): OC[C@H]1O[C@@H](O)[C@H]([18F])[C@@H](O)[C@@H]1O [FLUDEOXYGLUCOSE-F18]
- Drug uptake [8]: 1.3 % ID/g
- Drug uptake [9]: 1.05 % ID/g
- Ratio [10]: 0.8

Structure (SMILES): C[C@@](N)(C[18F])C(=O)O.Cl
- Ratio [11]: 21.1
- Ratio [12]: 27.7
- Drug uptake (Blood [13]): 0.58 % ID/g
- Drug uptake (Blood [14]): 0.4 % ID/g
- Drug uptake (Blood [15]): 0.32 % ID/g
- Drug uptake (Heart [16]): 0.43 % ID/g
- Drug uptake (Heart [17]): 0.41 % ID/g
- Drug uptake (Heart [18]): 0.34 % ID/g
- Drug uptake (Lung [19]): 0.67 % ID/g
- Drug uptake (Lung [20]): 0.47 % ID/g
- Drug uptake (Lung [21]): 0.36 % ID/g
- Drug uptake (Liver [22]): 0.61 % ID/g
- Drug uptake (Liver [23]): 0.54 % ID/g
- Drug uptake (Liver [24]): 0.42 % ID/g
- Drug uptake (Pancreas [25]): 3.75 % ID/g
- Drug uptake (Pancreas [26]): 3.91 % ID/g
- Drug uptake (Pancreas [27]): 2.79 % ID/g
- Drug uptake (Spleen [28]): 0.73 % ID/g
- Drug uptake (Spleen [29]): 0.62 % ID/g
- Drug uptake (Spleen [30]): 0.51 % ID/g
- Drug uptake (Kidney [31]): 8.71 % ID/g
- Drug uptake (Kidney [32]): 7.62 % ID/g
- Drug uptake (Kidney [33]): 6.88 % ID/g
- Drug uptake (Muscle tissue [34]): 0.47 % ID/g
- Drug uptake (Muscle tissue [35]): 0.37 % ID/g
- Drug uptake (Muscle tissue [36]): 0.36 % ID/g
- Drug uptake (Bone [37]): 0.3 % ID/g
- Drug uptake (Bone [38]): 0.3 % ID/g
- Drug uptake (Bone [39]): 0.31 % ID/g
- Drug uptake [40]: 0.19 % ID/g
- Drug uptake [41]: 0.16 % ID/g
- Drug uptake [42]: 0.17 % ID/g
- Drug uptake [8]: 0.06 % ID/g
- Drug uptake [9]: 1.82 % ID/g
- Drug uptake (Brain): 0.07 % ID/g
- Drug uptake [43]: 1.38 % ID/g
- Ratio [10]: 30.9

Structure (SMILES): C[C@](N)(CF)C(=O)O.Cl
- Drug uptake (9L [1]): 13.06 %ID
- Drug uptake (9L [2]): 4.27 %ID
- Activity (9L [3]): 67%
- Drug uptake (9L [4]): 5.51 %ID
- Activity (9L [5]): 58%
- Activity (9L [6]): 87%
- Drug uptake (9L [7]): 1.7 %ID
